Among the data in ChEMBL document CHEMBL1128673, “Conformationally constrained phosphotyrosyl mimetics designed as monomeric Src homology 2 domain inhibitors” (J Med Chem, 1995) are ID50 values, retold here.

Assay [1] is described as follows: In vitro binding to p85-C SH2 domain. A digest of the protocol: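 GST fusion of the p85 PI-3 kinase C-terminal SH2 domain (0.5–1.0 μM, Bradford) with 35 fmol (67 nCi) [125I]Bolton–Hunter-labelled IRS-1 pY628 phosphopeptide and varying unlabelled pTyr analogue in 20 mM Tris-HCl, 250 mM NaCl, 0.1% BSA, 10 mM DTT, pH 7.4. Glutathione-agarose capture ran overnight at 22 °C, then 12000g for 5 min; pellet 125I was gamma-counted.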

The target in assay [2] is Proto-oncogene tyrosine-protein kinase Src (Homo sapiens) (UniProt P12931). In words: In vitro binding to Src SH2 domain.
Proto-oncogene tyrosine-protein kinase Src (Homo sapiens), sequence (P12931 2-536 limits assumed): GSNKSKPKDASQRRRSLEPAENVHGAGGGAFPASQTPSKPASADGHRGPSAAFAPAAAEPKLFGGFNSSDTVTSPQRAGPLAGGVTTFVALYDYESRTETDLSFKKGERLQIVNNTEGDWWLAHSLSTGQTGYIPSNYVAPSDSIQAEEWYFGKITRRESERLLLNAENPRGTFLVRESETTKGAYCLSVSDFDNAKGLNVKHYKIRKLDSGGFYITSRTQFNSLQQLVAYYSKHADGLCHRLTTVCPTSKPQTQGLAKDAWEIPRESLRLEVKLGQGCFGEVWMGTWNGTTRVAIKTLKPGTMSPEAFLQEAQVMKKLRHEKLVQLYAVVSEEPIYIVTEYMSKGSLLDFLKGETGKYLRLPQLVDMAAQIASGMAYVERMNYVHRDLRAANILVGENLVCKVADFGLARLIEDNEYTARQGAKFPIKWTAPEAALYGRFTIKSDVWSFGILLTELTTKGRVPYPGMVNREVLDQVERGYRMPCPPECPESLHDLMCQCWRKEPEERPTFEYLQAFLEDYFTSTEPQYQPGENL
The target in assay [3] is T1, Tyrosine-protein phosphatase non-receptor type 11 (Homo sapiens) (UniProt Q06124).
T1 sequence (whole entry): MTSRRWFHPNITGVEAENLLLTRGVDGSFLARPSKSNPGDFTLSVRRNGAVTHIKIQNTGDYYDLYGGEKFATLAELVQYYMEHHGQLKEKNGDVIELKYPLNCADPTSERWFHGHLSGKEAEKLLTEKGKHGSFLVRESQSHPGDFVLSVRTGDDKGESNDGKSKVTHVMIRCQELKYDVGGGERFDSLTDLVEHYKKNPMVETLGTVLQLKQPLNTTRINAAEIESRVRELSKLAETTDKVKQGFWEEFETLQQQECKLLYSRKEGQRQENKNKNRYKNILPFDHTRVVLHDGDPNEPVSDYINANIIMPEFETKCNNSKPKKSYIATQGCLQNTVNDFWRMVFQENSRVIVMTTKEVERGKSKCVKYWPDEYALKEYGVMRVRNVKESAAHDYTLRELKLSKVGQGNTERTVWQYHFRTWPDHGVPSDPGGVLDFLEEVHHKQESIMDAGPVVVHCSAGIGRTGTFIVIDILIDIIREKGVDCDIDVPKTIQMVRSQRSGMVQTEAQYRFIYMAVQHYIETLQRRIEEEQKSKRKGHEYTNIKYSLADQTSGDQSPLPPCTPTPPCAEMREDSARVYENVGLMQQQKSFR
In words: In vitro binding to SH-PTP2-N (SHP-2) SH2 domain. Put shortly: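 SH-PTP2 N-terminal SH2 domain as a GST fusion (0.5–1.0 μM, Bradford) was mixed with 35 fmol (67 nCi) [125I]Bolton–Hunter IRS-1 pY1172 phosphopeptide and varying unlabelled pTyr analogue in 20 mM Tris-HCl, 250 mM NaCl, 0.1% BSA, 10 mM DTT, pH 7.4. Glutathione-agarose pull-down ran overnight at 22 °C, then 12000g for 5 min, with gamma counting of unwashed pellets.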

The target in assay [4] is Tyrosine-protein kinase Lck (Homo sapiens) (UniProt P06239). In words: In vitro binding to p56 Lck SH2 domain. A digest of the protocol: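 Lck SH2 domain as a GST fusion (0.5–1.0 μM, Bradford) with 35 fmol (67 nCi) [125I]Bolton–Hunter hmT pY324 phosphopeptide and varying unlabelled pTyr analogue in 20 mM Tris-HCl, 250 mM NaCl, 0.1% BSA, 10 mM DTT, pH 7.4. Complexes were captured on glutathione-agarose overnight at 22 °C, pelleted at 12000g for 5 min, and unwashed pellets gamma-counted.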
Tyrosine-protein kinase Lck (Homo sapiens), sequence (P06239 2-509 limits assumed): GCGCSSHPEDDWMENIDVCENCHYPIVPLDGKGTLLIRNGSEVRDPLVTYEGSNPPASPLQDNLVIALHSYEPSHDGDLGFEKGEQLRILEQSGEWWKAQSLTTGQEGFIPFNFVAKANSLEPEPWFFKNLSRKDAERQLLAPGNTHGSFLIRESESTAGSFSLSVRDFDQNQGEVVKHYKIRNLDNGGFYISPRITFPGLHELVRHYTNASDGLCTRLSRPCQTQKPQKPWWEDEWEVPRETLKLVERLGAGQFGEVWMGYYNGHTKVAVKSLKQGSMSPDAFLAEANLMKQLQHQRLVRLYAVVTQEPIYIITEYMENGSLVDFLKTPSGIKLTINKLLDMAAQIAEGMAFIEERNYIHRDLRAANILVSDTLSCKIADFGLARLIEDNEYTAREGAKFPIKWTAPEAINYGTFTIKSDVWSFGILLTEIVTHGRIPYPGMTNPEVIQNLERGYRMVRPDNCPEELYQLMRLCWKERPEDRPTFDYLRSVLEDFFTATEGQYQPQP

A short description of assay [5]: In vitro binding to Phospholipase C-gamma SH2 domain. Put shortly:
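Competition binding used GST fusion of the PLCγ C-terminal SH2 domain (0.5–1.0 μM, Bradford) with 35 fmol (67 nCi) [125I]Bolton–Hunter-labelled PDGF pY1021 phosphopeptide plus varying unlabelled pTyr analogue. Buffer was 20 mM Tris-HCl, 250 mM NaCl, 0.1% BSA, 10 mM DTT, pH 7.4. Glutathione-agarose capture ran overnight at 22 °C with mixing, then 12000g for 5 min; pellet 125I was gamma-counted.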

Assay [6] has as its target Growth factor receptor-bound protein 2 (Homo sapiens) (UniProt P62993). In words: In vitro binding to Growth factor receptor bound protein 2. Put shortly:
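GST–Grb2 SH2 fusion (0.5–1.0 μM, Bradford-estimated) with 35 fmol (67 nCi) [125I]Bolton–Hunter-labelled Shc pY317 phosphopeptide and varying unlabelled pTyr analogue in 20 mM Tris-HCl, 250 mM NaCl, 0.1% BSA, 10 mM DTT, pH 7.4. Glutathione-agarose was added, then overnight at 22 °C with mixing. After centrifugation at 12000g for 5 min, unwashed pellet radioactivity was gamma-counted.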

Growth factor receptor-bound protein 2 (Homo sapiens), sequence (P62993 whole entry, looked up, the tested form may be a part): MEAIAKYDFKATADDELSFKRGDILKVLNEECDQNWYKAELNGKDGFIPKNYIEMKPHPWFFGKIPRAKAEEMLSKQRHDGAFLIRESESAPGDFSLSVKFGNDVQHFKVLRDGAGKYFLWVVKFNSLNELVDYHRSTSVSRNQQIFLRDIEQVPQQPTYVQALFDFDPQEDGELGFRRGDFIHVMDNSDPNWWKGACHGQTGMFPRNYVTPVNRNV

As for `CC(=O)N[C@@H](Cc1ccc(OP(=O)(O)O)cc1)C(N)=O`, the ID50 is 1500 µM in assay [1]; 1000 µM in assay [2]; more than 3000 µM in assay [3]; more than 3000 µM in assay [4]; 400 µM in assay [5].

As for `N[C@@H](Cc1ccc(OP(=O)(O)O)cc1)C(=O)O`, the ID50 in assay [1] is 3500 µM; in assay [6], 6200 µM; in assay [2] it was 3500 µM; in assay [3], more than 33000 µM; in assay [4], 5000 µM; in assay [5] it was 2300 µM.

As to `CC(=O)N1CC2Cc3cc(O)ccc3C(C)(C2)C1` (racemic), the ID50 in assay [1] is more than 5000 µM; in assay [2], more than 6000 µM; in assay [3] it was more than 3000 µM; in assay [4] it was more than 6000 µM; in assay [5], more than 6000 µM.

`CC(=O)N1CC2Cc3cc(OP(=O)(O)O)ccc3C(C)(C2)C1` (racemic): the ID50 in assay [1] was 1300 µM; in assay [2], 900 µM; in assay [3], more than 3000 µM; in assay [4], more than 3000 µM; in assay [5] it was more than 3000 µM.

For the molecule `CC(=O)N[C@H](C(N)=O)[C@@H]1CCc2cc(OP(=O)(O)O)ccc21` (racemic), the ID50 in assay [1] was 1500 µM; in assay [6], more than 3000 µM; in assay [2] it was more than 3000 µM; in assay [3], more than 3000 µM; in assay [4], more than 3000 µM; in assay [5], more than 3000 µM.

Consider `CC(=O)N[C@H](C(N)=O)[C@H]1CCc2cc(OP(=O)(O)O)ccc21` (racemic), for which the ID50 in assay [1] was 1500 µM; in assay [6], more than 3000 µM; in assay [2] it was more than 3000 µM; in assay [3], more than 3000 µM; in assay [4], 1500 µM; in assay [5], more than 3000 µM.
